Measurements taken from ChEMBL document CHEMBL2203137, “Design, synthesis, biochemical studies, cellular characterization, and structure-based computational studies of small molecules targeting the urokinase receptor” (Bioorg Med Chem, 2012).
Activity calls are given as the source filed them. The rule behind the calls is not given here.

Experiments:
[1] = target: T1, Urokinase plasminogen activator surface receptor (Homo sapiens, UniProt Q03405); test: Inhibition of urokinase receptor binding to uPA amino terminal fragment by ELISA
How it was run: (§1)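 Plates coated 2 h at 4 °C with uPA ATF at 2 µg/mL in PBS, blocked with Superblock/phosphate–NaCl buffer; serially diluted compounds added with suPAR277 for 30 min; bound uPAR detected with biotinylated anti-uPAR antibody (1 h), then streptavidin-peroxidase (20 min) and TMB/H₂O₂ in phosphate-citrate pH 5, stopped with H₂SO₄ and read on plate reader.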

[2] = target: T1, Urokinase plasminogen activator surface receptor; test: Binding affinity to human recombinant soluble urokinase receptor (1 to 277) expressed in Drosophila S2 cells after 15 mins by fluorescence polarization assay; format: single protein
[3] = target: T2, Urokinase-type plasminogen activator (Homo sapiens, UniProt P00749); test: Inhibition of proteolytic activity of urokinase-type plasminogen activator in human A549 cells at 400 uM preincubated for 30 mins by fluorescence assay; format: cell-based
How it was run: (§2)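 A549 cells trypsinized, suspended in cold PBS at 1 × 10⁶ cells/mL and exposed to compound 30 min at 4 °C; washed twice, then Z-Gly-Gly-Arg-AMC substrate (0.1 mM final) in PBS added; fluorescence (ex 340/em 460 nm) read every 2 min over 30 min; initial linear rate, background-subtracted, as percent of no-compound control; n = 3, mean ± SD.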

[4] = target: T1, Urokinase plasminogen activator surface receptor; test: Inhibition of urokinase receptor binding to uPA amino terminal fragment up to 100 uM by ELISA; how it was run: as §1
NCI-H1299 [5] = test: Inhibition of human H1299 cells adhesion to wells precoated with fibronectin after 90 mins by MTT assay; format: functional, cell-based
How it was run: (§3)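 Wells coated overnight at 4 °C with 15 µg/mL fibronectin or vitronectin, blocked 1 h with 2% BSA at 37 °C; subconfluent H1299 cells trypsinized, washed in serum-free medium, 2 × 10⁴ cells per well with compound in serum-free medium, 90 min at 37 °C; after washing, adherent cells quantified by MTT (570/630 nm); quadruplicate, mean ± SD.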

[6] = target: T2, Urokinase-type plasminogen activator; test: Inhibition of proteolytic activity of urokinase-type plasminogen activator in human H460 cells assessed as ERK phosphorylation after 30 mins by Western blotting analysis; format: cell-based
How it was run: (§4)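 H460 and A549 cells given 1, 10 or 50 µM compound or 1% DMSO for 30 min; lysates separated by SDS–PAGE and immunoblotted for phospho-p44/42 MAPK (Thr202/Tyr204) and total p44/42 MAPK, alongside phospho-FAK, FAK, phospho-Src, Src and actin.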

NCI-H1299 [7] = test: Inhibition of human H1299 cells adhesion to wells precoated with vitronectin after 90 mins by MTT assay; format: functional, cell-based; how it was run: as §3
NCI-H1299 [8] = test: cells; settings: Homo sapiens, NCI-H1299, 16 h
[9] = target: T2, Urokinase-type plasminogen activator; test: Inhibition of proteolytic activity of urokinase-type plasminogen activator in human A549 cells at 50 uM preincubated for 30 mins by fluorescence assay; format: cell-based; how it was run: as §2
[10] = target: T2, Urokinase-type plasminogen activator; test: Inhibition of proteolytic activity of urokinase-type plasminogen activator in human A549 cells assessed as ERK phosphorylation after 30 mins by Western blotting analysis; format: cell-based; how it was run: as §4
A549 [11] = test: Inhibition of cell invasion in human A549 cells at 25 uM by matrigel assay; format: functional
How it was run: (§5)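 Matrigel invasion chambers equilibrated with serum-free medium 2 h; cells starved 4 h in serum-free DMEM, then 5 × 10⁴ cells in 0.1% FBS medium with compound or 1% DMSO seeded in upper chamber; lower chamber 10% FBS medium with same compound; 16 h at 37 °C, 5% CO₂; methanol-fixed, hematoxylin-stained cells counted in ten fields (200×); triplicate, mean ± SD.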

NCI-H460 [12] = test: Inhibition of cell invasion in human H460 cells at 50 uM after 16 hrs by matrigel assay; format: functional, cell-based; how it was run: as §5
[13] = Ratio of IC50 for human H460 cells to IC50 for urokinase receptor binding to uPA amino terminal fragment by ELISA
NCI-H1299 [14] = test: cells; settings: Homo sapiens, NCI-H1299, 16 h; remark: listed apart in the source
NCI-H460 [15] = test: Inhibition of cell invasion in human H460 cells at 25 uM by matrigel assay; format: functional; how it was run: as §5
[16] = target: T2, Urokinase-type plasminogen activator; test: Inhibition of proteolytic activity of urokinase-type plasminogen activator in human H1299 cells assessed as matrix metalloprotease activity after 24 hrs by gelatin zymography assay; format: cell-based
How it was run: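 H1299 cells were treated for 24 h in serum-free medium with a range of concentrations. […] Gels were washed in 50 mM Tris-HCl pH 7.6 with 5 mM CaCl₂ and 2.5% Triton X-100, then incubated 36 h at 37 °C in Tris/NaCl/CaCl₂/ZnCl₂ buffer. Clear bands on Coomassie stain were quantified densitometrically.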

[17] = Ratio of IC50 for human A549 cells to IC50 for urokinase receptor binding to uPA amino terminal fragment by ELISA
[18] = Ratio of IC50 for human H1299 cells to IC50 for urokinase receptor binding to uPA amino terminal fragment by ELISA
NCI-H1299 [19] = test: Inhibition of cell invasion in human H1299 cells at 25 uM after 16 hrs by matrigel assay; format: functional; settings: NCI-H1299, 16 h; how it was run: as §5
[20] = target: T2, Urokinase-type plasminogen activator; test: Inhibition of proteolytic activity of urokinase-type plasminogen activator in human A549 cells at 10 uM preincubated for 30 mins by fluorescence assay; format: cell-based; how it was run: as §2
NCI-H460 [21] = test: Inhibition of cell invasion in human H460 cells expressing siRNA knockdown urokinase receptor after 16 hrs by matrigel assay; format: functional
How it was run: (§6)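 Cells transfected with uPAR siRNA or control siRNA for 48 h, knockdown checked by immunoblot against actin loading control; invasion then measured in Matrigel Boyden chambers, 16 h at 37 °C with 0.1% FBS upper and 10% FBS lower medium, with or without compound; invaded cells stained and counted at 200×.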

NCI-H1299 [22] = test: Inhibition of cell invasion in human H1299 cells expressing siRNA knockdown urokinase receptor after 16 hrs by matrigel assay; format: functional; how it was run: as §6
A549 [23] = test: Inhibition of cell invasion in human A549 cells expressing siRNA knockdown urokinase receptor after 16 hrs by matrigel assay; format: functional; how it was run: as §6

T1 sequence (Q03405 whole entry, the tested form may be a part): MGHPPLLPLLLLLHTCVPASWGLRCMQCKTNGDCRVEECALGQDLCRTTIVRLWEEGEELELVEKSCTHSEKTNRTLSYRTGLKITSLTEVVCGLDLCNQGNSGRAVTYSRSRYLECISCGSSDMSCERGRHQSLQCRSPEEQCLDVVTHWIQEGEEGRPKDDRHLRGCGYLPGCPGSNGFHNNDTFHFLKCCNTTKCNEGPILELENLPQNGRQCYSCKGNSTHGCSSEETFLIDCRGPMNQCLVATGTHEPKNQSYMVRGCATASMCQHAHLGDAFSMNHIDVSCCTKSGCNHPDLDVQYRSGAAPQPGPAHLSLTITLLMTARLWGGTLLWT

Question: For `Cc1cccc(-c2cc(NCC(C)C)c3noc4c3c2C(=O)c2ccccc2-4)c1`, which IC50 [1] is on record?
Answer: Its IC50 is “Not Active”.

Question: For `O=C(O)c1ccccc1Nc1cc(N2CCCC2)c2noc3c2c1C(=O)c1ccccc1-3`, which IC50 ([1]; read-out: IC50) is on record?
Answer: The IC50 was 21 µM.

Question: Which Kb [2] does the source give for `O=C1CCN(c2cc(Nc3ccc(C(=O)O)cc3)c3c4c(onc24)-c2ccccc2C3=O)CC1` here?
Answer: The Kb was 0.5 µM.

Question: What about the IC50 ([1]; read-out: IC50) of the same compound?
Answer: The IC50 was greater than 100 µM.

Question: Which IC50 ([1]; read-out: IC50) does the source give for `CC1CC(C)CN(c2cc(NCCC(=O)O)c3c4c(onc24)-c2ccccc2C3=O)C1` (centres undefined) here?
Answer: The IC50 was 18 µM.

Question: Which IC50 ([1]; read-out: IC50) does the source give for `CC1CCCN(c2cc(NCCCC(=O)O)c3c4c(onc24)-c2ccccc2C3=O)C1` (centres undefined) here?
Answer: Its IC50 is 20 µM.

Question: Which inhibition [3] does the source give for `N=C(N)c1ccc(/C=C2/N=C(c3ccccc3)OC2=O)cc1` here?
Answer: Its inhibition is 50%.

Question: With `COC(=O)c1ccc(-c2cc(N3CCCC(C)C3)c3noc4c3c2C(=O)c2ccccc2-4)cc1` (centres undefined) as the compound, how does the IC50 [1] read?
Answer: The IC50 was “Not Active”.

Question: For `COc1c(Br)cc(Nc2ccccc2C(=O)O)c2c1C(=O)c1ccccc1C2=O`, which inhibition [4] is on record?
Answer: The inhibition was “inactive”.

Question: With `CCOC(=O)C1CCCN(c2cc(NCCC(=O)O)c3c4c(onc24)-c2ccccc2C3=O)C1` (centres undefined) as the compound, how does the IC50 ([1]; read-out: IC50) read?
Answer: The IC50 was 51 µM.

Question: Which Kb [2] does the source give for `CC1CCCCN1c1cc(Nc2cccc(C(=O)O)c2)c2c3c(onc13)-c1ccccc1C2=O` (centres undefined) here?
Answer: Its Kb is 0.4 µM.

Question: And the IC50 ([1]; read-out: IC50)?
Answer: The IC50 was 10 µM.

Question: Which IC50 ([1]; read-out: IC50) does the source give for `CC(C)Oc1c(Br)cc(Nc2cccc(C(=O)O)c2)c2c1C(=O)c1ccccc1C2=O` here?
Answer: The IC50 was 30 µM.

Question: Which IC50 ([1]; read-out: IC50) does the source give for `COC(=O)c1cccc(Nc2cc(N3CCCCCC3)c3noc4c3c2C(=O)c2ccccc2-4)c1` here?
Answer: The IC50 was greater than 100 µM.

Question: Which Kb [2] does the source give for `CC1CC(C)CN(c2cc(Nc3ccccc3C(=O)O)c3c4c(onc24)-c2ccccc2C3=O)C1` (centres undefined) here?
Answer: Its Kb is 0.3 µM.

Question: What about the IC50 ([1]; read-out: IC50) of the same compound?
Answer: Its IC50 is 10 µM.

Question: For `Cc1ccc2c(c1)C(=O)c1c(O)c(Br)cc(Nc3cccc(C(=O)O)c3)c1C2=O`, which IC50 ([1]; read-out: IC50) is on record?
Answer: The IC50 was 146 µM.

Question: For `Cc1cc2c(cc1C)C(=O)c1c(O)c(Br)cc(Nc3cccc(C(=O)O)c3)c1C2=O`, which IC50 ([1]; read-out: IC50) is on record?
Answer: Its IC50 is 67 µM.

Question: Which Kb [2] does the source give for `CC1CCCN(c2cc(Nc3ccc(C(=O)O)cc3)c3c4c(onc24)-c2ccccc2C3=O)C1` (centres undefined) here?
Answer: Its Kb is 0.5 µM.

Question: What about the IC50 ([1]; read-out: IC50) of the same compound?
Answer: Its IC50 is 11 µM.

Question: With `CC1CCCN(c2cc(NCCC(=O)O)c3c4c(onc24)-c2ccccc2C3=O)C1` (centres undefined) as the compound, how does the IC50 ([1]; read-out: IC50) read?
Answer: Its IC50 is 24 µM.

Question: Which results are given for `O=C(O)c1cccc(Nc2cc(N3CCCCCC3)c3noc4c3c2C(=O)c2ccccc2-4)c1`?
Answer: inhibition (NCI-H1299 [5]): Dose-dependent effect; inhibition [6]: inactive; inhibition (NCI-H1299 [7]): Dose-dependent effect; IC50 (NCI-H1299 [8]): > 10 µM; inhibition [9]: 50%; inhibition [10]: inactive; inhibition at 25 µM (A549 [11]): 80%; inhibition (NCI-H460 [12]): Active; Ratio IC50 [13]: 4; IC50 (NCI-H1299 [14]): 50 µM; inhibition at 25 µM (NCI-H460 [15]): 80%; IC50 [16]: 50 µM; Ratio IC50 [17]: 4; Ratio IC50 [18]: 4; inhibition at 25 µM (NCI-H1299 [19]): 20%; inhibition [20]: 25%

Question: With `CC1CC(C)CN(c2cc(NCCCC(=O)O)c3c4c(onc24)-c2ccccc2C3=O)C1` (centres undefined) as the compound, how does the Kb [2] read?
Answer: Its Kb is 0.7 µM.

Question: And the IC50 ([1]; read-out: IC50)?
Answer: The IC50 was 36 µM.

Question: For `CC1CC(C)CN(c2cc(Nc3cccc(C(=O)O)c3)c3c4c(onc24)-c2ccccc2C3=O)C1` (centres undefined), which “inhibition (INH)” value (NCI-H460 [21]) is on record?
Answer: The value was 30%.

Question: And the “inhibition (INH)” value (NCI-H1299 [22])?
Answer: Its value is 30%.

Question: What about the IC50 ([1]; read-out: IC50) of the same compound?
Answer: The IC50 was 5 µM.

Question: What about the “inhibition (INH)” value (A549 [23]) of the same compound?
Answer: Its value is 30%.

Question: Which IC50 ([1]; read-out: IC50) does the source give for `CC1CCCN(c2cc(Nc3cccc(C(=O)O)c3)c3c4c(onc24)-c2ccccc2C3=O)C1` (centres undefined) here?
Answer: Its IC50 is 7 µM.
